Assay results: ChEMBL document CHEMBL1817593, “C5'-Alkyl Substitution Effects on Digitoxigenin α-l-Glycoside Cancer Cytotoxicity” (ACS Med Chem Lett, 2011)

Tests used:
Assay type in all cases: functional
SK-MEL-2 = assay: Cytotoxicity against human SK-MEL-2 cells after 48 hrs by sulforhodamine B assay; conditions: SK-MEL-2, 48 h
OVCAR-5 = assay: Cytotoxicity against human OVCAR5 cells after 48 hrs by sulforhodamine B assay; conditions: OVCAR-5, 48 h
HOP-92 = assay: Cytotoxicity against human HOP92 cells after 48 hrs by sulforhodamine B assay; conditions: HOP-92, 48 h
MDA-MB-231 = assay: Cytotoxicity against human MDA-MB-231 cells after 48 hrs by sulforhodamine B assay; conditions: MDA-MB-231, 48 h
NCI-H460 [1] = assay: Cytotoxicity against human NCI-H460 cells assessed as cell viability at 1 nM after 48 hrs by MTT assay; conditions: NCI-H460, 48 h, read-out: Activity
How it was run: (§1)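 Viability of NCI-H460 cells was measured by MTT (mitochondrial enzymatic activity) after 48 h exposure, within a dose series spanning 1 nM–10 μM. N = 9, analysed by two-way ANOVA.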

NCI-H460 [2] = assay: Cytotoxicity against human NCI-H460 cells assessed as cell death in serum free medium at 50 nM after 12 hrs by Hoechst 33342/propidium iodide staining based fluorescence microscopy
How it was run: (§2)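 NCI-H460 human lung cancer cells exposed 12 h to 10 nM–10 μM drug, including a 50 nM single-concentration test. Nuclei were stained with Hoechst 33342 and necrotic cells with propidium iodide. Apoptotic cells were scored by condensed or fragmented blue nuclei and necrotic cells by red PI staining. Total cell death (apoptosis plus necrosis) was recorded; N = 6.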

MDA-MB-435 [3] = assay: Cytotoxicity against human MDA-MB-435 breast cancer cells after 48 hrs by sulforhodamine B assay; conditions: MDA-MB-435, 48 h
HCC 2998 = assay: Cytotoxicity against human HCC2998 cells after 48 hrs by sulforhodamine B assay; conditions: HCC 2998, 48 h
SK-MEL-5 = assay: Cytotoxicity against human SK-MEL-5 cells after 48 hrs by sulforhodamine B assay; conditions: SK-MEL-5, 48 h
K562 = assay: Cytotoxicity against human K562 cells after 48 hrs by sulforhodamine B assay; conditions: K562, 48 h
OVCAR-8 = assay: Cytotoxicity against human OVCAR8 cells after 48 hrs by sulforhodamine B assay; conditions: OVCAR-8, 48 h
SF-539 = assay: Cytotoxicity against human SF539 cells after 48 hrs by sulforhodamine B assay; conditions: SF-539, 48 h
NCI-H460 [4] = assay: Cytotoxicity against human NCI-H460 cells assessed as cell viability at 100 nM after 48 hrs by MTT assay; conditions: NCI-H460, 48 h, read-out: Activity; how it was run: as §1
SF-268 = assay: Cytotoxicity against human SF268 cells after 48 hrs by sulforhodamine B assay; conditions: SF-268, 48 h
NCI-H460 [5] = assay: Cytotoxicity against human NCI-H460 cells assessed as cell viability after 48 hrs by MTT assay; conditions: NCI-H460, 48 h
How it was run: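 NCI-H460 cells were exposed to drug for 48 h, and viability was read by MTT as mitochondrial enzymatic activity. GI50 was derived from dose-response curves (1 nM–10 μM). Values are from three independent experiments with duplicate determinations, given with standard error of the mean.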

NCI-H460 [6] = assay: Cytotoxicity against human NCI-H460 cells assessed as cell viability at 50 nM after 48 hrs by MTT assay; conditions: NCI-H460, 48 h, read-out: Activity; how it was run: as §1
786-0 = assay: Cytotoxicity against human 786-0 cells after 48 hrs by sulforhodamine B assay; conditions: 786-0, 48 h
NCI-H460 [7] = assay: Cytotoxicity against human NCI-H460 cells assessed as cell death in serum free medium at 25 nM after 12 hrs by Hoechst 33342/propidium iodide staining based fluorescence microscopy; how it was run: as §2
NCI-H322M = assay: Cytotoxicity against human NCI-H322M cells after 48 hrs by sulforhodamine B assay
NCI-H460 [8] = assay: Cytotoxicity against human NCI-H460 cells assessed as cell death in serum free medium at 10000 nM after 12 hrs by Hoechst 33342/propidium iodide staining based fluorescence microscopy; how it was run: as §2
PC-3 = assay: Cytotoxicity against human PC3 cells after 48 hrs by sulforhodamine B assay; conditions: PC-3, 48 h
MDA-MB-435 [9] = assay: Cytotoxicity against human MDA-MB-435 melanoma cells after 48 hrs by sulforhodamine B assay; conditions: MDA-MB-435, 48 h
U-251 = assay: Cytotoxicity against human U251 cells after 48 hrs by sulforhodamine B assay; conditions: U-251, 48 h
SF-295 = assay: Cytotoxicity against human SF295 cells after 48 hrs by sulforhodamine B assay; conditions: SF-295, 48 h
UACC-257 = assay: Cytotoxicity against human UACC257 cells after 48 hrs by sulforhodamine B assay; conditions: UACC-257, 48 h
HL-60(TB) = assay: Cytotoxicity against human HL-60(TB) cells after 48 hrs by sulforhodamine B assay; conditions: HL-60, 48 h
OVCAR-3 = assay: Cytotoxicity against human OVCAR3 cells after 48 hrs by sulforhodamine B assay; conditions: OVCAR-3, 48 h
NCI-H460 [10] = assay: Cytotoxicity against human NCI-H460 cells assessed as cell viability at 1000 nM after 48 hrs by MTT assay; conditions: NCI-H460, 48 h, read-out: Activity; how it was run: as §1
A549 = assay: Cytotoxicity against human A549/ATCC cells after 48 hrs by sulforhodamine B assay; conditions: A549, 48 h
M14 = assay: Cytotoxicity against human M14 cells after 48 hrs by sulforhodamine B assay; conditions: M14, 48 h
RPMI-8226 = assay: Cytotoxicity against human RPMI8226 cells after 48 hrs by sulforhodamine B assay; conditions: RPMI-8226, 48 h
SK-OV-3 = assay: Cytotoxicity against human SKOV3 cells after 48 hrs by sulforhodamine B assay; conditions: SK-OV-3, 48 h
CCRF-CEM = assay: Cytotoxicity against human CCRF-CEM cells after 48 hrs by sulforhodamine B assay
SW-620 = assay: Cytotoxicity against human SW620 cells after 48 hrs by sulforhodamine B assay; conditions: SW-620, 48 h
ACHN = assay: Cytotoxicity against human ACHN cells after 48 hrs by sulforhodamine B assay
NCI-H460 [11] = assay: Cytotoxicity against human NCI-H460 cells assessed as cell death in serum free medium at 100 nM after 12 hrs by Hoechst 33342/propidium iodide staining based fluorescence microscopy; how it was run: as §2
UACC-62 = assay: Cytotoxicity against human UACC62 cells after 48 hrs by sulforhodamine B assay; conditions: UACC-62, 48 h
UO-31 = assay: Cytotoxicity against human UO31 cells after 48 hrs by sulforhodamine B assay; conditions: UO-31, 48 h
NCI-H460 [12] = assay: Cytotoxicity against human NCI-H460 cells assessed as cell death in serum free medium at 1000 nM after 12 hrs by Hoechst 33342/propidium iodide staining based fluorescence microscopy; how it was run: as §2
HCT-15 = assay: Cytotoxicity against human HCT15 cells after 48 hrs by sulforhodamine B assay; conditions: HCT-15, 48 h

`CC(C)C[C@@H]1O[C@@H](O[C@H]2CC[C@@]3(C)[C@H](CC[C@@H]4[C@@H]3CC[C@]3(C)[C@@H](C5=CC(=O)OC5)CC[C@]43O)C2)CC[C@H]1O` was tested, and the GI50 (SK-MEL-2) was 0.115 µM, the GI50 (OVCAR-5) was 0.113 µM and the GI50 (HOP-92) was 0.0742 µM. It also gave a GI50 (MDA-MB-231) of 0.225 µM, a viability at 0.001 µM (NCI-H460 [1]) of 81.8% and an Activity (NCI-H460 [2]) of 13.06%. It also gave a GI50 (MDA-MB-435 [3]) of 0.149 µM, a GI50 (HCC 2998) of 0.204 µM and a GI50 (SK-MEL-5) of 0.0277 µM. It also gave a GI50 (K562) of 0.0269 µM, a GI50 (OVCAR-8) of 0.0296 µM and a GI50 (SF-539) of 0.0238 µM. For the same compound, the viability at 0.1 µM (NCI-H460 [4]) was 18.5%, the GI50 (SF-268) was 0.0263 µM and the GI50 (NCI-H460 [5]) was 0.00827 µM. For the same compound, the viability at 0.05 µM (NCI-H460 [6]) was 25.1%, the GI50 (786-0) was 0.0233 µM and the Activity (NCI-H460 [7]) was 12.41%. The GI50 (NCI-H322M) was 0.0425 µM, the Activity (NCI-H460 [8]) was 100% and the GI50 (PC-3) was 0.0463 µM. The GI50 (MDA-MB-435 [9]) was 0.0351 µM, the GI50 (U-251) was 0.0397 µM and the GI50 (SF-295) was 0.0249 µM. It also gave a GI50 (UACC-257) of 0.0313 µM, a GI50 (HL-60(TB)) of 0.0183 µM and a GI50 (OVCAR-3) of 0.0235 µM. The viability at 1 µM (NCI-H460 [10]) was 3.64%, the GI50 (A549) was 0.0134 µM and the GI50 (M14) was 0.0672 µM. For the same compound, the GI50 (RPMI-8226) was 0.0356 µM, the GI50 (SK-OV-3) was 0.0431 µM and the GI50 (CCRF-CEM) was 0.0285 µM. It also gave a GI50 (SW-620) of 0.032 µM, a GI50 (ACHN) of 0.0122 µM and an Activity (NCI-H460 [11]) of 17.69%. For the same compound, the GI50 (UACC-62) was 0.0505 µM, the GI50 (UO-31) was 0.0277 µM and the Activity (NCI-H460 [12]) was 94.8%. It also gave a GI50 (HCT-15) of 0.0403 µM.

In the case of `CC(C)[C@@H]1O[C@@H](O[C@H]2CC[C@@]3(C)[C@H](CC[C@@H]4[C@@H]3CC[C@]3(C)[C@@H](C5=CC(=O)OC5)CC[C@]43O)C2)CC[C@H]1O`, the GI50 (SK-MEL-2) is reported as 0.17 µM, the GI50 (OVCAR-5) is reported as 0.107 µM and the GI50 (HOP-92) is reported as 0.0798 µM. For the same compound, the GI50 (MDA-MB-231) was 0.259 µM, the viability at 0.001 µM (NCI-H460 [1]) was 81.1% and the Activity (NCI-H460 [2]) was 14.48%. The GI50 (MDA-MB-435 [3]) was 0.15 µM, the GI50 (HCC 2998) was 0.243 µM and the GI50 (SK-MEL-5) was 0.0226 µM. It also gave a GI50 (K562) of 0.047 µM, a GI50 (OVCAR-8) of 0.0562 µM and a GI50 (SF-539) of 0.0276 µM. The viability at 0.1 µM (NCI-H460 [4]) was 12.4%, the GI50 (SF-268) was 0.0263 µM and the GI50 (NCI-H460 [5]) was 0.00766 µM. The viability at 0.05 µM (NCI-H460 [6]) was 22.2%, the GI50 (786-0) was 0.0268 µM and the Activity (NCI-H460 [7]) was 12.07%. The GI50 (NCI-H322M) was 0.0774 µM, the Activity (NCI-H460 [8]) was 100% and the GI50 (PC-3) was 0.0619 µM. It also gave a GI50 (MDA-MB-435 [9]) of 0.0828 µM, a GI50 (U-251) of 0.0829 µM and a GI50 (SF-295) of 0.0286 µM. The GI50 (UACC-257) was 0.122 µM, the GI50 (HL-60(TB)) was 0.0143 µM and the GI50 (OVCAR-3) was 0.026 µM. The viability at 1 µM (NCI-H460 [10]) was 5.21%, the GI50 (A549) was 0.0177 µM and the GI50 (M14) was 0.0934 µM. The GI50 (RPMI-8226) was 0.0784 µM, the GI50 (SK-OV-3) was 0.118 µM and the GI50 (CCRF-CEM) was 0.0331 µM. It also gave a GI50 (SW-620) of 0.0428 µM, a GI50 (ACHN) of 0.017 µM and an Activity (NCI-H460 [11]) of 18.89%. The GI50 (UACC-62) was 0.119 µM, the GI50 (UO-31) was 0.0234 µM and the Activity (NCI-H460 [12]) was 90.66%. The GI50 (HCT-15) was 0.0622 µM.
